# Source: PubChem
# Only some compounds are listed: those with a hit (about 4.8% of all), similar ones and a draw of the others.
# Beta cell apopt: inhibitors of cytokine-induced beta cell apoptosis, primary screen, luminescence. AID 435005, 2010. protection from apoptosis, % (concentration not given with the values). hit rate 0.8% among 300,000. INS-1E cytokine-induced death, ATP luminescence, 48 h; percent of positive-control rescue, neutral wells zero;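 active means Every replicate reaches about 75%, or at least half do and their mean reaches it too, limit read from the data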;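 further: 0% = cytokine-treated negative control wells and 100% = positive control rescue; higher means more ATP so stronger rescue from cytokine killing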
# CHOP UPR activ: activators of apoptotic CHOP UPR arm, primary screen, cell-based, CHO-CHOP luciferase reporter, luminescence, uHTS. hit rate 0.34% among 330,000. UPR activation; percent of tunicamycin response over DMSO baseline. activation, % at 10 µM. AID 449763, 2010;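 active means at 10 µM dose, activation of 40% or more, normalized to positive control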;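 further: 100% = tunicamycin at 10 µg/mL and 0% = DMSO alone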
#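 assay system = CHO CHOP reporter cells | amount = 500 CHO-CHOP cells per well | buffer or medium = F12 with 10% FBS | incubation = 16-18 h cell attachment, then 6 h compound exposure, 37 °C | detection = luminescence read with Steady-Glo | read-out = percent activation relative to tunicamycin control | controls = tunicamycin high control, DMSO low control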
# UPR XBP1 act: activators of adaptive XBP1 UPR arm, primary screen, cell-based, CHO-XBP1 luciferase reporter, luminescence, uHTS; IRE1-XBP1 UPR activation; percent of tunicamycin response, DMSO as zero; activation, % at 20 µM; hit rate 0.33% among 330,000;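 active means versus positive control, 20 µM dose yields 30% or more activation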;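 further: 100% = tunicamycin at 10 µg/mL and 0% = DMSO only wells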
#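 Assay system: CHO-XBP1 luciferase reporter cells; Schedule: 6 h treatment, 37 °C; Detection: glow luminescence from Steady-Glo reagent; Benchmarks: high control tunicamycin 10 µg/mL final, low control DMSO vehicle only.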
# SKKanGAS inh: S. pyogenes SKKanGAS growth inhibitors in kanamycin, primary screen, streptokinase expression inhibitor project, SKKanGAS strain, BacTiter-Glo luminescence | 6 h | inhibition, % at 7.5 µM | hit rate 1.3% among 300,000 | AID 1662, 2009;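 active means mean replicate score, as percent of positive control median, at least 50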;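 further: strain carries kanamycin resistance gene driven by streptokinase promoter and grows in 40 µg/ml kanamycin; loss of luminescence reflects streptokinase promoter inhibition or plain growth inhibition; 0% = median of DMSO wells and 100% = positive control at its reference dose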
# Mdm2-MdmX inh: inhibitors of human Mdm2-MdmX association, primary screen, cell-based, luminescence, split luciferase, SaOS-2, uHTS | Protein Mdm4 (Homo sapiens) + E3 ubiquitin-protein ligase Mdm2 (Homo sapiens), … | SaOS-2 split-luciferase Mdm2/MdmX complementation | inhibition, % at 8 µM | hit rate 3% among 330,000 | AID 485346, 2010;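 active means inhibition of at least 50% at 8 µM in the primary screen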
# CSC inhib: cancer stem cell viability inhibitors, primary screen, luminescence | inhibition, % at 7.5 µM | hit rate 1.1% among 300,000 | AID 2717, 2010 | cancer stem cell-like cells viability; in the data active means inhibition above about 75%; tested in HMLE shEcad cells
# Mdm2 MdmX conf: Mdm2-MdmX complex disruptors, retested hits, confirmation, luminescence, single concentration | Mdm2-MdmX binding, luminescent assay | shares compounds with Mdm2-MdmX inh | hit rate 55% among 10,000 | AID 489028, 2010 | inhibition, % at 8 µM; in the data active means inhibition above about 40%
# Full FLuc ctr: full-length luciferase signal inhibition, confirmation, counter-screen for Mdm2/MdmX interaction inhibitor project, cell-based, single concentration, SaOS-2; shares compounds with Mdm2-MdmX inh; hit rate 77% among 6,200; SaOS-2 full-length luciferase counterscreen, luminescence; inhibition, % at 8 µM;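 active means mean inhibition at 8 µM reaching about 37%, which flags the compound as non-specific, limit read from the data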;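 further: p53-null SaOS-2 cells with luciferase driven by a doxycycline-inducible promoter; compound on cells about two nights before reading with doxycycline added after day one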
# Numbers without * were called inactive; u = inconclusive; x = no result shown.
SMILES,Beta cell apopt,CHOP UPR activ,UPR XBP1 act,SKKanGAS inh,Mdm2-MdmX inh,CSC inhib,Mdm2 MdmX conf,Full FLuc ctr
COc1ccc(C2=Nn3c(nnc3-c3ccccc3Cl)SC2)cc1OC1CCCC1,u,1,16,x,73*,x,49*,54*
CSS(=O)(=O)c1cccc2cccnc12,-2,-1,1,-9,0,-20,x,x
CC(C)Nc1nc(Oc2cccc(Cl)c2Cl)cc(C(F)(F)F)n1,1,0,-1,u,27,46,x,x
COc1cc(/C=C/C(=O)c2ccc3c(c2)OCO3)cc(OC)c1OC,-53,5,-1,x,91*,x,60*,38*
COc1cc2c(c(OC)c1OC)-c1ccc(NC(=O)c3ccccc3)c(=O)cc1[C@@H](NC(C)=O)CC2,18,0,5,8,57*,45,65*,63*
O=C(N/N=C/c1cc(Br)cc(Br)c1O)c1cccc(N2CCCC2=O)c1,2,-1,-2,88*,58*,11,50*,26
C=CCSc1nc2ccccc2n1C(=O)/C=C/c1cc(OC)c(OC)c(OC)c1,-7,-1,-4,-1,100*,x,95*,3
N=c1c(C(=O)NC2CCCCC2)cc2c(=O)n3ccccc3nc2n1Cc1ccco1,-1,8,7,5,56*,x,44*,33
O=c1c(Cl)c(NCc2ccco2)cnn1C12CC3CC(CC(C3)C1)C2,2,2,0,-5,15,-2,x,x
COc1ccc(CCn2c(NN)nc3c2c(=O)[nH]c(=O)n3C)cc1,3,1,0,10,57*,30,50*,67*
COC(=O)c1c(NC(C)=O)sc2c1CCCC2,3,0,2,-2,21,-12,x,x
CN1CCN(C2Cc3ccc(F)cc3Sc3cc(F)c(Cl)cc32)CC1 (stereo not drawn),x,1,6,97*,65*,101*,41*,57*
COCCNC(=O)/C(C#N)=C/C=C/c1ccccc1[N+](=O)[O-],-24,2,-3,21,53*,21,54*,23
COc1ccc(NC(C)C(=O)Nc2cc(C(F)(F)F)ccc2N2CCOCC2)c(OC)c1 (stereo not drawn),-4,-2,-1,-18,57*,11,21,x
CC(=O)N1CCc2c(sc(NC(=O)c3ccc([N+](=O)[O-])o3)c2C#N)C1,x,x,x,15,x,x,x,x
O=C(CSc1nnc(-c2ccccc2)n1Cc1ccccc1)NNC(=O)c1ccccc1O,x,0,-4,7,34,x,x,x
O=C1CCC([N+](=O)[O-])C(c2ccccc2C(F)(F)F)N1 (stereo not drawn),-9,1,-3,-4,17,-6,x,x
CC(C)(C)C(=O)Nc1ccc(N=Nc2ccccc2)cc1,-17,-3,-3,5,71*,34,73*,136*
CCCNC(=O)c1ccc2c(=O)c(O)c(-c3ccc(F)cc3)[nH]c2c1,14,2,2,2,69*,4,19,x
Cc1ccccc1-n1nc2c(c1NC(=O)c1ccc3c(c1)OCO3)CS(=O)(=O)C2,-1,0,-1,-2,7,-6,x,x
O=C(NCC1CCCO1)C(=Cc1cccc([N+](=O)[O-])c1)C(=O)NCC1CCCO1 (stereo not drawn),-23,2,-2,5,65*,7,35,45*
